# Source: ChEMBL document CHEMBL1122377, “Nitrogen bridgehead compounds. 38. New antiallergic 4H-pyrido[1,2-a]pyrimidin-4-ones. 3” (1983)
# System: Rattus norvegicus
# Test: Antiallergic activity after os administration using rat reaginic passive cutaneous anaphylaxis (PCA) test.
# Assay type: functional
# Conditions: not given
# How it was run: (§1)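 Inhibition in the rat reaginic PCA test after dosing; significance of each value judged by Student's t test.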
row,Compound,Activity [%]
1,CC1CCC(/C=N/c2ccccc2)=C2NC=C(C(=O)O)C(=O)N21 (stereo unspecified),47

# Same assay, conditions: read-out: ID50 (the source's name)
row,Compound,ED50 [µmol/kg]
1,CC1CC=C(Nc2ccc(O)cc2)c2ncc(C(=O)O)c(=O)n21 (stereo unspecified),100
2,CC1CC=C(Nc2ccc3ccccc3c2)c2ncc(C(=O)O)c(=O)n21 (stereo unspecified),30.8
3,CC1CC=C(Nc2ccc(C(=O)O)cc2)c2ncc(C(=O)O)c(=O)n21 (stereo unspecified),277
4,CC1CC=C(Nc2cccc(C(=O)O)c2)c2ncc(C(=O)O)c(=O)n21 (stereo unspecified),92.6

# System: Rattus norvegicus
# Test: Antiallergic activity after iv administration using rat reaginic passive cutaneous anaphylaxis (PCA) test;ins means insoluble.
# Conditions: not given
row,Compound,ID50
1,CC1CCC(Nc2ccccc2)c2ncc(C(=O)O)c(=O)n21 (stereo unspecified),Insoluble
2,CC1CCC(C(=O)N(C)C)c2ncc(C(=O)O)c(=O)n21 (stereo unspecified),Insoluble

# System: Rattus norvegicus
# Test: Antiallergic activity after os administration using rat reaginic passive cutaneous anaphylaxis (PCA) test; insignificant activity; per os 10e3 umol/kg exhibited 31% protection
# Assay type: functional
# Conditions: not given
row,Compound,Activity [%]
1,CCOC(=O)c1cnc2n(c1=O)C(C)CCC2C(=O)Nc1ccccc1 (stereo unspecified),31

# System: Rattus norvegicus
# Test: Antiallergic activity after iv administration using rat reaginic passive cutaneous anaphylaxis (PCA) test;Compound is toxic at 100 umol/kg.
# Conditions: not given
row,Compound,ID50 [µmol/kg]
1,CC1CC=C(Nc2cccc(Br)c2)c2ncc(C(=O)O)c(=O)n21 (stereo unspecified),10
2,CC1CC=C(Nc2cccc(I)c2)c2ncc(C(=O)O)c(=O)n21 (stereo unspecified),10

# System: Rattus norvegicus
# Test: Antiallergic activity after intravenous administration using rat reaginic passive cutaneous anaphylaxis (PCA) test.
# Assay type: functional
# Conditions: not given
# How it was run: as §1
row,Compound,ID50 [µM/kg]
1,CC1CCC(=NNc2ccccc2)c2ncc(C(=O)O)c(=O)n21 (stereo in doubt),0.3

# Same assay, conditions: Rattus norvegicus, iv; read-out: ID50 (the source's name)
row,Compound,ED50 [µmol/kg]
1,CC1CC=C(Nc2ccc(F)cc2)c2ncc(C(=O)O)c(=O)n21 (stereo unspecified),8.6
2,CC1CCCc2ncc(C(=O)O)c(=O)n21 (stereo unspecified),240
3,CC(=O)c1cccc(NC2=CCC(C)n3c2ncc(C(=O)O)c3=O)c1 (stereo unspecified),0.36
4,C[C@H]1CC=C(Nc2ccccc2)c2ncc(C(=O)O)c(=O)n21,1.2
5,O=C(O)c1cc(=O)c2c(OCC(O)COc3cccc4oc(C(=O)O)cc(=O)c34)cccc2o1 [CROMOLYN SODIUM],1
6,CC1CCC(/C(S)=N/c2ccccc2)c2ncc(C(=O)O)c(=O)n21 (stereo unspecified),9.1
7,C[C@@H]1CC=C(Nc2ccccc2)c2ncc(C(=O)O)c(=O)n21,100
8,CC1CCC(=NNc2ccccc2)c2ncc(C(=O)O)c(=O)n21 (stereo in doubt; 2),0.6
9,CC1CC=C(Nc2ccc(O)cc2)c2ncc(C(=O)O)c(=O)n21 (stereo unspecified),2.93
10,Cc1ccccc1NC1=CCC(C)n2c1ncc(C(=O)O)c2=O (stereo unspecified),5.4
11,CC1CC=C(N(C)c2ccccc2)c2ncc(C(=O)O)c(=O)n21 (stereo unspecified),> 100
12,CCO/N=C1\CCC(C)n2c1ncc(C(=O)OCC)c2=O (stereo unspecified),41.2
13,CC1CC=C(Nc2ccccc2)c2ncc(C(=O)O)c(=O)n21 (stereo unspecified),2.1
14,CCOC(=O)c1cnc2n(c1=O)C(C)CC/C2=N\O (stereo unspecified),100
15,CC1CC=C(Nc2ccc(C(=O)O)cc2)c2ncc(C(=O)O)c(=O)n21 (stereo unspecified),3.5
16,CC1CC/C(=N\O)c2ncc(C(=O)O)c(=O)n21 (stereo unspecified),19.4
17,CC1CC=C(Nc2ccccc2C(=O)O)c2ncc(C(=O)O)c(=O)n21 (stereo unspecified),0.66
18,CC1CC/C(=N\N)c2ncc(C(=O)O)c(=O)n21 (stereo unspecified),42
19,CC1CCC(C(=O)Nc2ccccc2)c2ncc(C(=O)O)c(=O)n21 (stereo unspecified),0.56
20,CCO/N=C1\CCC(C)n2c1ncc(C(=O)O)c2=O (stereo unspecified),24.3
21,CC1CC=C(Nc2cccc(C(=O)O)c2)c2ncc(C(=O)O)c(=O)n21 (stereo unspecified),0.62
22,CC1CC=C(Nc2cccc(F)c2)c2ncc(C(=O)O)c(=O)n21 (stereo unspecified),1.4
23,CCc1nc2n(c(=O)c1C(=O)O)C(C)CC/C2=N\O (stereo unspecified),> 100
24,Cc1cccc(NC2=CCC(C)n3c2ncc(C(=O)O)c3=O)c1 (stereo unspecified),0.74
25,Cc1nc2n(c(=O)c1C(=O)O)C(C)CC/C2=N\O (stereo unspecified),> 100
